Only some compounds are listed: those with a hit (about 1.5% of all), similar ones and a draw of the others.
HNF4A DNA FP: change in binding of human HNF4A to DNA, primary screen, biochemical, fluorescence polarization, FITC-DNA | 1 h | 360,000 tested, 0.3% active | activity change, % at 10 µM | Hepatocyte nuclear factor 4-alpha (Homo sapiens), P41235; in the data active = activity change above about 30%, passing the limit was not always enough
TPT1 inhibitor: Candida albicans TPT1 enzyme inhibitors, primary screen, biochemical, fluorescence polarization | recombinant caTPT1, FP RNA substrate dephosphorylation | inhibition, % at 5 µM | tRNA 2'-phosphotransferase TPT1 (Candida albicans SC5314) | 300,000 tested, 0.81% active;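 active = inhibition above the mean of all tested compounds plus 3 SD, set per screening campaign, cut at about 24% in these data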
Rpn11 inh: Rpn11 (PSMD14) deubiquitinase inhibitors, primary screen, biochemical, fluorescence polarization, uHTS | human 26S proteasome, Ub4-pepOG fluorescence polarization; 20S core pre-blocked with epoxomicin | 360,000 tested, 0.59% active | calls only at 20 µM | AID 588493, 2011 | 26S proteasome non-ATPase regulatory subunit 14 (Homo sapiens), O00487;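 active = inhibition at 20 µM, scaled to each plate's controls, above about 33%, limit read from the data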
Target sequence (O00487 whole entry, looked up): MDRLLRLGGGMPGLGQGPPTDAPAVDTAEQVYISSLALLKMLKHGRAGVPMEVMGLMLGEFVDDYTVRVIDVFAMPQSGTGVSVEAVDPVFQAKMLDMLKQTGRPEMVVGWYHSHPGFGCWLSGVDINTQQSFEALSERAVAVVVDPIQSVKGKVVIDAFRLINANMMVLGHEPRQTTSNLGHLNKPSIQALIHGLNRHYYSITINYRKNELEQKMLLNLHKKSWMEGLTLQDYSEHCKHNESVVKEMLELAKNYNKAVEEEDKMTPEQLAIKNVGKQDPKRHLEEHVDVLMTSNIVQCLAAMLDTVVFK
CSN deneddyl inh: inhibitors of CSN-mediated cullin deneddylation, primary screen, biochemical, fluorescence polarization, uHTS; AID 651999, 2013; Purified CSN, SCF-Nedd8-OG deneddylation; inhibition, % at 12.5 µM; 360,000 tested, 0.38% active;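 active = pattern-corrected inhibition above about 35%, with an unprinted fluorescence ratio check between 0.5 and 1.5, limit read from the data, passing the limit was not always enough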
Target sequence (Q92905 whole entry, looked up, one chain of several): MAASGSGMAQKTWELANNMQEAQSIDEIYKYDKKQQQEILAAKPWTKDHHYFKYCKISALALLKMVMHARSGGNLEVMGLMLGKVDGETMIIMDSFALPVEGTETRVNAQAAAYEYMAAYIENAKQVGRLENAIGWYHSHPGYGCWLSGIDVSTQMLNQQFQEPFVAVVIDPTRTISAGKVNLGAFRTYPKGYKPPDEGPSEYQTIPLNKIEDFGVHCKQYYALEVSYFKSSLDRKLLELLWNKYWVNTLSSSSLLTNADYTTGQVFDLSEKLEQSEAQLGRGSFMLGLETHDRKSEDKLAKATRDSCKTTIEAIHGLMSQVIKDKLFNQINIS
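Assay system: purified human Csn5 enzyme expressed in HEK293T cells; Input: 0.24 nM Csn5 enzyme, final concentration; Reagent: 10 nM SCFSkp2-Nedd8OG; Compound dosing: 12.5 µM single point; Times: reaction 90 min, room temperature; Technique: fluorescence polarization readout.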
caTPT1 confirm: Candida albicans TPT1 inhibitors, confirmation, biochemical, fluorescence polarization, triplicate; shares compounds with TPT1 inhibitor; recombinant caTPT1, RNase T1 coupled; inhibition, % at 5 µM; 2,400 tested, 74% active;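 active = inhibition above the primary screen limit, the mean inhibition of all tested compounds plus 3 SD, cut at about 25% in these data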
RNase T1 inh: RNase T1 inhibitors, counter-screen for TPT1 inhibitor project, biochemical, fluorescence polarization; shares compounds with TPT1 inhibitor; RNase T1 cleavage, 1536-well; inhibition, % at 5 µM; 2,400 tested, 83% active; AID 2153, 2009;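 active = inhibition above the solvent-only control well mean plus 3 SD, limit set per screening run, cut at about 23% in these data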;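 note: inhibitors block cleavage so intact labeled substrate keeps polarization high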
Rpn11 confirm: Rpn11 (PSMD14) deubiquitinase inhibitors, confirmation, biochemical, fluorescence polarization, single concentration | shares compounds with Rpn11 inh | inhibition, % at 20 µM | purified human 26S proteasome, Ub4-pepOG fluorescence polarization; proteasome pretreated with epoxomicin | AID 602318, 2012 | 1,900 tested, 29% active
MMP-2 counter-1: MMP-2 enzyme inhibition, confirmation, counter-screen for RPN11 inhibitor project, biochemical, fluorescence, single concentration; recombinant MMP-2, FRET peptide cleavage fluorescence; AID 602330, 2012; shares compounds with Rpn11 inh; 1,900 tested, 4% active; inhibition, % at 20 µM;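 note: human MMP-2 activated beforehand with APMA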
Thrombin FP: bovine thrombin protease inhibition, confirmation, counter-screen for Rpn11 inhibitor project, biochemical, fluorescence polarization, single concentration. shares compounds with Rpn11 inh. bovine thrombin cleavage of Ub4-pepOG. inhibition, % at 20 µM. 1,900 tested, 13% active. AID 602333, 2012;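 active = mean inhibition at least 40% at 20 µM, or signal 3 deviations below plate average, so some actives read negative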
CSN5 deneddyl: Csn5 deneddylation inhibitors, confirmation, biochemical, fluorescence polarization, single concentration, SCF-Nedd8OG substrate. inhibition, % at 16.6 µM. shares compounds with CSN deneddyl inh. Csn5 deneddylation of SCF-Nedd8OG, 90 min. 540 tested, 62% active; in the data active = inhibition above about 50%
MMP-2 counter-2: MMP-2 protease inhibition counter-screen, confirmation, counter-screen for CSN deneddylation inhibitor project, biochemical, fluorescence, single concentration | shares compounds with CSN deneddyl inh | recombinant MMP-2, FRET substrate fluorescence, 60 min | inhibition, % at 16.6 µM | 540 tested, 33% active | AID 720655, 2013;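 active = corrected plate-normalized z-score of 5 or more, or -5 or less, or inhibition of 15% or more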
Thrombin counter: blocks bovine thrombin in a CSN deneddylation counter-screen; bovine thrombin cleavage of Ub4-pepOG, fluorescence polarization; shares compounds with CSN deneddyl inh; inhibition, % at 16.6 µM; 540 tested, 49% active;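 active = inhibition at or above a set limit, with a fluorescence interference ratio between 0.5 and a set maximum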
Hits are given with their value; n = inactive; x = no result shown; + = active, no number. Cut-off read from the data, not from the text of the source, unless noted: active = inhibition above about 40%; inactive = the rest.

SMILES	HNF4A DNA FP	TPT1 inhibitor	Rpn11 inh	CSN deneddyl inh	caTPT1 confirm	RNase T1 inh	Rpn11 confirm	MMP-2 counter-1	Thrombin FP	others
CCN(CC)c1ccc(/C=C/[N+](=O)[O-])cc1	n	127	+	n	118	117	50	n	53
C1CCC(NC2CCCCC2)CC1	n	x	n	n	x	x	x	x	x
Nc1c(C(=O)NCc2ccco2)c2nc3ccccc3nc2n1Cc1ccccc1	n	n	n	n	x	x	x	x	x
c1ccc2c(c1)[IH]c1ccccc1-2	n	x	n	n	x	x	x	x	x
CC(C)(C)NC(=S)N1CCn2cccc2C1c1cccnc1 (stereo not given)	n	n	n	n	x	x	x	x	x
CCN(CC)c1ccc(/C=C2\C(=O)NC(=O)N(CC3CCCO3)C2=O)cc1 (stereo not given)	n	n	n	n	x	x	x	x	x
O=c1[nH]c(=O)n(-c2cccc(F)c2)c(O)c1/C=C1\C=Nc2ccccc21	n	37	+	n	n	n	n	n	n
CCCCCCC(Cl)(Cn1ccnc1)c1ccccc1 (stereo not given)	n	n	n	n	x	x	x	x	x
O=C1NC(=O)N(Cc2ccc(F)cc2)C(=O)/C1=C\c1ccc(N2CCCC2)cc1	n	82	x	38	104	117	x	x	x	CSN5 deneddyl=98;MMP-2 counter-2=n;Thrombin counter=n
COc1ccc(Cn2c(N)c(C(=O)NCc3ccco3)c3nc4ccccc4nc32)cc1	n	48	+	n	n	n	n	n	n
CCOc1ccccc1-n1c(O)c(C=Nc2ccc(N(CC)CC)cc2)c(=O)[nH]c1=O	n	81	+	n	75	89	49	n	n
C=CCn1c(=O)c(C=Nc2c(OC)cccc2[N+](=O)[O-])c(O)n(CCCC)c1=O	n	51	+	n	30	39	53	n	47
COc1ccc([N+](=O)[O-])cc1N=Cc1c(O)n(CCc2ccccc2)c(=O)n(C(C)C)c1=O	n	38	n	n	n	n	x	x	x
COC(=O)C1=C(c2ccc(-c3ccccc3)c(F)c2)C[C@@H]2CC[C@H]1N2C(=O)NCc1cccc2ccccc12	n	x	n	n	x	x	x	x	x
COCCN1C(=O)NC(=O)/C(=C\c2ccc(F)cc2)C1=O	n	n	n	n	x	x	x	x	x
CC(C)N1C(=O)/C(=C/C=C/c2ccco2)C(=O)N(Cc2ccco2)C1=O	n	95	+	79	54	65	49	n	41	CSN5 deneddyl=n;MMP-2 counter-2=n;Thrombin counter=27
Cc1cc(/C=C2/C(=O)NC(=O)N(Cc3ccco3)C2=O)c(C)n1-c1ccccc1	n	n	n	n	x	x	x	x	x
O=C(N/N=C/c1c(O)n(Cc2ccccc2)c(=O)[nH]c1=O)c1ccccc1O	n	n	n	n	x	x	x	x	x
Cc1ccnc(-n2c(C)cc(C=C3C(=O)N(C)C(=S)N(C)C3=O)c2C)c1	n	52	+	n	n	33	n	n	n
CNC(=O)Oc1ccccc1OC(C)C	n	x	n	n	x	x	x	x	x
C=CCn1c(=O)c(C=Nc2cccc([N+](=O)[O-])c2)c(O)n(CCCC)c1=O	n	113	+	n	36	47	46	n	n
CC1=NCCc2c1[nH]c1cc(O)ccc21	n	n	n	n	x	x	x	x	x
Cc1cccc(N2C(=O)/C(=C/N3CCN(C(=O)c4ccco4)CC3)C(=O)NC2=S)c1	n	30	+	n	n	n	n	n	n
Cc1cccc(N2C(=O)NC(=O)/C(=C\c3ccc(N4CCOCC4)cc3)C2=O)c1	n	n	n	n	x	x	x	x	x
CN(C)c1ccc(/C=C2\C(=O)NC(=O)N(CCc3ccc(F)cc3)C2=O)cc1	n	30	+	n	67	86	n	n	n
SMILES	HNF4A DNA FP	TPT1 inhibitor	Rpn11 inh	CSN deneddyl inh	caTPT1 confirm	RNase T1 inh	Rpn11 confirm	MMP-2 counter-1	Thrombin FP	others
C=CCn1c(O)c(/C=C/C=Nc2ccccc2)c(=O)[nH]c1=O	n	84	+	n	107	129	98	n	n
COc1ccc2c3c([nH]c2c1)C(C)=NCC3	n	44	+	n	n	31	n	n	n
CC(C)n1c(=O)c(C=Nc2ccc(Cl)cc2)c(O)n(Cc2ccco2)c1=O	x	n	x	x	x	x	x	x	x
O=C(N/N=C/c1c(O)n(CCc2ccccc2)c(=O)[nH]c1=O)c1ccccc1O	n	38	+	n	43	56	62	n	n
Cc1cc(C)cc(-n2c(C)cc(/C=C3\C(=O)NC(=O)N(C)C3=O)c2C)c1	n	n	n	n	x	x	x	x	x
CCN(CC)c1ccc(/C=C2/C(=O)NC(=O)N(Cc3ccco3)C2=O)cc1	n	48	n	63	94	107	x	x	x	CSN5 deneddyl=56;MMP-2 counter-2=19;Thrombin counter=n
COc1cc(/C=C/C(=O)c2c(O)n(CCc3ccccc3)c(=O)[nH]c2=O)ccc1O	n	63	+	n	69	89	61	n	n
Cn1c(O)c(C=NC2CCCCCC2)c(=O)[nH]c1=S	n	n	n	n	x	x	x	x	x
O=C(NCC1=C(c2cccc3ccccc23)C[C@@H]2CC[C@H]1N2Cc1ccco1)c1cccs1	n	x	n	n	x	x	x	x	x
CCN(CC)c1ccc(N=Cc2c(O)[nH]c(=O)[nH]c2=O)cc1	n	n	x	n	x	x	x	x	x
O=C1NC(=O)N(CCc2ccc(F)cc2)C(=O)/C1=C/c1ccco1	n	61	+	43	n	n	n	n	n
